Source: PMC6408981 (Neuropharmacology, 2018)

Columns and labels:
smokers = conditions: clinical trials; ref Robinson et al., 2017; cited from earlier work
ICR mice [1] = test: Cumulative CP55,940 dose-response study; format: in vivo, mouse
Outline: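 Male ICR mice (6–8 weeks, 27–32 g) received test compound (60 mg/kg i.p.) or vehicle 10 min before the first CP55,940 dose. Further doses followed every 40 min. Bar-test catalepsy, tail-flick and rectal temperature were measured at baseline and 30 min after each dose. Analysis was two-way ANOVA with Sidak post-hoc.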

ICR mice [2] = conditions: ref Ignatowska-Jankowska et al., 2015; cited from earlier work
PPAR-α = biological target: T1, PPAR-α (Mus musculus, UniProt P23204); test: PPAR-α luciferase assay in COS-7 cells; format: cell-based; conditions: 18 h
T1 sequence (P23204 1-468): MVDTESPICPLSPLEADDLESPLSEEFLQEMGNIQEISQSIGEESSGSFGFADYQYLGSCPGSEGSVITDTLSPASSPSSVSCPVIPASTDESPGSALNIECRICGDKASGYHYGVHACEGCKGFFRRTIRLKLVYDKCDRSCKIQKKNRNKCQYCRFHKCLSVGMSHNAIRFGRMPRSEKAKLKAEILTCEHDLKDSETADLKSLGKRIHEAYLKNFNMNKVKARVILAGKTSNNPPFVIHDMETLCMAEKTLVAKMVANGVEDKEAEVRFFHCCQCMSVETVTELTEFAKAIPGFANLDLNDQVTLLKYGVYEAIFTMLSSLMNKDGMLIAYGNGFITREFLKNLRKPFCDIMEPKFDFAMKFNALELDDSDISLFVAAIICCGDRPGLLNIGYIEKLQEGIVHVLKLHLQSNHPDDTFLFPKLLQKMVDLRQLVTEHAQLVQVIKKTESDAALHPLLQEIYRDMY
Outline: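 COS-7 cells in DMEM with 10% FBS were transfected by lipofection with mouse PPAR-α (25 ng), PPRE×3-TK-luciferase (300 ng), β-galactosidase control (100 ng) and empty pcDNA3 (75 ng) per well. Next day the medium was replaced with compound-containing medium for 18 h. Firefly luciferase chemiluminescence was normalised to β-galactosidase activity and compared by Welch-corrected t-test.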

dependent smokers = conditions: ref Perkins et al., 2016; cited from earlier work
mice = conditions: ref Jackson et al., 2017; cited from earlier work
ICR mice [3] = test: Nicotine conditioned place preference; format: in vivo, mouse
Outline: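 Male ICR mice underwent unbiased three-chamber CPP. Day 1: 5-min middle-chamber habituation, then 15 min free access as baseline. Days 2–4: two 20-min conditioning sessions daily, 4 h apart. Controls got saline in both large chambers, with i.p. pretreatment 15 min before. Day 5: 15-min drug-free test. Score = test minus baseline time on the paired side.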

[4] = biological target: human recombinant CB1 receptor (Homo sapiens, UniProt P21554); test: Cannabinoid receptor binding, [3H]-CP-55,940 displacement, CB1
Outline: (§1)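 Membranes from HEK-293 cells stably expressing the human receptor (CB1 Bmax 2.5, CB2 Bmax 4.7 pmol/mg protein) were incubated with test compound and [3H]-CP-55,940 for 90 min at 30 °C. […] Nonspecific binding was defined with 10 μM WIN 55212-2. Ki came from IC50 via Cheng-Prusoff; at least 3 experiments, mean ± SEM.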

[5] = biological target: human recombinant CB2 receptor (Homo sapiens, UniProt P34972); test: Cannabinoid receptor binding, [3H]-CP-55,940 displacement, CB2
Outline: as §1

[6] = biological target: T2, fatty acid amide hydrolase (Rattus norvegicus, UniProt P97612); test: AEA hydrolysis by rat brain membranes; format: biochemical
T2 sequence (P97612 1-579): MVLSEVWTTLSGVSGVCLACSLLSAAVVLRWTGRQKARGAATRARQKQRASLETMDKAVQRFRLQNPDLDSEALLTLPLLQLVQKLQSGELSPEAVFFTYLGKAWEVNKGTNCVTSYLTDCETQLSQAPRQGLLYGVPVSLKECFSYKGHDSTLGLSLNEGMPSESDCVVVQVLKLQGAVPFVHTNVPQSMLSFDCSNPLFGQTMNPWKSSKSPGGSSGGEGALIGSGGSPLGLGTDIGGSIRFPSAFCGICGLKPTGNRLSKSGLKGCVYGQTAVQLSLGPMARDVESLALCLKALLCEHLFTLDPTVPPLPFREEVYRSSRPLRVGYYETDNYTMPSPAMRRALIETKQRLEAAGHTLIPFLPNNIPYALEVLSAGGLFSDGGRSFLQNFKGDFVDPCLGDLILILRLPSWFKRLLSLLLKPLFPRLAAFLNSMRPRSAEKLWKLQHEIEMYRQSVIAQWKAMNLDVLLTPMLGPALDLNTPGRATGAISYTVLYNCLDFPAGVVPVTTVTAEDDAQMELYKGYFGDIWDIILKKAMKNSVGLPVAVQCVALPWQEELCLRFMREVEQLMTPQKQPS

ICR mice [7] = test: Tetrad behavioral assessment; format: in vivo, mouse; conditions: for Distance traveled / Speed / Time immobile: 10 min recording starting 5 min after injection; for Δ rectal temperature / Catalepsy / Antinociception: 30 min after injection; for Catalepsy: bar test; for Antinociception: tail withdrawal
Outline: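 Mice were acclimated at least 1 h, then baseline tail-withdrawal latency and body temperature were taken. Test compound or vehicle was given i.p.; 30 min later came bar-test catalepsy (immobility over 60 s), tail withdrawal (%MPE with 10 cutoff) and Δ temperature. Locomotor: 5 min post-dose, distance (cm) and immobile time (s) were video-tracked for 10 min. Analysis: one-way ANOVA, Dunnett.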

[8] = OlGly levels in plasma and brain regions after i.p. injection; format: in vivo, mouse
Outline: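 ICR mice received test compound (60 mg/kg i.p.) or vehicle. After 15 min, plasma, insular cortex, hippocampus and hypothalamus were collected. Samples were extracted with chloroform/methanol/50 mM Tris-HCl pH 7.5 (2:1:1) containing deuterated internal standards. Quantification was by isotope-dilution LC-MS (C18 column, isocratic methanol/water/acetic acid, positive ESI).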

nicotine-dependent mice = test: Mecamylamine-precipitated nicotine withdrawal; format: in vivo, mouse
Outline: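 Male ICR mice (6–8 weeks, 27–32 g) had s.c. minipumps implanted under isoflurane, delivering nicotine 24 mg/kg/day or saline for 14 days. On day 15 they got the test compound i.p. (10, 30 or 60 mg/kg) or vehicle, then mecamylamine 2 mg/kg s.c. at 15 min. From 25 min, blinded scoring: 5 min elevated plus maze (open/closed-arm time, arm crosses), then 20 min somatic signs; n = 7–8/group.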

ICR mice [9] = test: Morphine conditioned place preference; format: in vivo, mouse; conditions: OlGly i.p. pretreatment, morphine 10 mg/kg s.c. (methods)
Outline: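 Unbiased three-chamber CPP in male ICR mice. Day 1 baseline: 15 min free access after 5-min habituation. Days 2–4: twice-daily conditioning, 4 h apart and counterbalanced. Test compound or vehicle was given i.p. 15 min before morphine (10 mg/kg s.c.); 30-min sessions began 15 min after morphine. Day 5: 15-min drug-free test. Score = test minus baseline time in the morphine-paired side.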

rats = conditions: ref Chaturvedi et al., 2006; cited from earlier work
[10] = 60 mg/kg i.p., 15 min after injection, ICR mice

human recombinant CB2 receptor, sequence (P34972 whole entry): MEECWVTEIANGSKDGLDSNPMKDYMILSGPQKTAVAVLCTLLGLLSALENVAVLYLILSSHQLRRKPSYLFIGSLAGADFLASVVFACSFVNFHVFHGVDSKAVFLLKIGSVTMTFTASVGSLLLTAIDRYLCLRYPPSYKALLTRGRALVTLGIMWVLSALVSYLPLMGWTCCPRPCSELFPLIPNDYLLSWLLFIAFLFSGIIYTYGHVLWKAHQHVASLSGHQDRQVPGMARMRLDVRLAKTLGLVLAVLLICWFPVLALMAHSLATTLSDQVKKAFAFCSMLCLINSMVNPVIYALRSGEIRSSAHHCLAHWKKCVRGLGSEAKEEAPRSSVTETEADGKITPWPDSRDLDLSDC
human recombinant CB1 receptor, sequence (P21554 whole entry): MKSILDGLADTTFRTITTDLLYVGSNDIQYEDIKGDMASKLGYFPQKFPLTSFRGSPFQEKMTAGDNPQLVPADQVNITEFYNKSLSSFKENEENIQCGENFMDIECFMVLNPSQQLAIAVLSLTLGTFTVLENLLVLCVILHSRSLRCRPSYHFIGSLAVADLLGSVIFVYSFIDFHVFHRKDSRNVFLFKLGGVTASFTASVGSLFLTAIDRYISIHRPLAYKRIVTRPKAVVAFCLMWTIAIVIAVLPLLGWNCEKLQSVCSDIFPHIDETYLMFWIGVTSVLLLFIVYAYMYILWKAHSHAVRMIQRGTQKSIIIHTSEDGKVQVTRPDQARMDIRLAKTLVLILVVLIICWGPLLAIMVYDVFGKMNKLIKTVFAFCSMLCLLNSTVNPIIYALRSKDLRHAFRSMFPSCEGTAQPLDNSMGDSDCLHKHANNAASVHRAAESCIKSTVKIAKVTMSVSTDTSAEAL

For Cc1c(C(=O)NN2CCCCC2)nn(-c2ccc(Cl)cc2Cl)c1-c1ccc(Cl)cc1 [rimonabant], the “Smoking abstinence compared with placebo” value (smokers) is listed as “effectively improved smoking abstinence”.
In the case of “(−)-cis-3-[2-hydroxy-4-(1,1-dimethylheptyl)phenyl]-trans-4-(3-hydroxypropyl)-cyclohexanol [CP55,940, reference compound]”, the “Catalepsy, antinociception and hypothermia” value (ICR mice [1]; cumulative 0, 0.3, 1 and 3 mg/kg i.p., vehicle-pretreated mice) is reported as “dose-dependently induced”.
For Cc1ccc2c(C(C[N+](=O)[O-])c3cccs3)c(-c3ccccc3)[nH]c2c1 (stereo not shown) [ZCZ011], the “Shift of the CP55,940 dose-response curve (antinociceptive, cataleptic, hypothermic effects)” value (ICR mice [2]) is listed as “elicited a leftward shift”.
In the case of CC(C)(Sc1ccc(CCN(CCCCC2CCCCC2)C(=O)NC2CCCCC2)cc1)C(=O)O [GW7647, reference compound], the “Luciferase activity compared to DMSO” value (PPAR-α; GW7647 10 mM as printed in Fig. 6) is reported as “significantly increased luciferase activity”.
For CC(C)OC(=O)C(C)(C)Oc1ccc(C(=O)c2ccc(Cl)cc2)cc1 [fenofibrate], the “Ability to stop smoking during a brief practice quit period” value (dependent smokers) is listed as “did not facilitate the ability to stop smoking” and the “Reversal of nicotine withdrawal” value (mice) is listed as “failed to reverse nicotine withdrawal”.
In the case of CCC(=O)NC[C@H](Cc1ccc(OCCc2nc(-c3ccccc3)oc2C)cc1)N/C(C)=C\C(=O)c1ccc(C(F)(F)F)cc1 [GW6471, N-((2S)-2-(((1Z)-1-methyl-3-oxo-3-(4-(trifluoromethyl)phenyl)prop-1-enyl)amino)-3-(4-(2-(5-methyl2phenyl-1,3-oxazol-4-yl)ethoxy)phenyl)propyl)propanamide, reference compound], the “Effect on OlGly blockade of nicotine CPP” value (ICR mice [3]; GW6471 2 mg/kg i.p. 30 min before OlGly, mice) is reported as “fully prevented OlGly blockade of nicotine CPP”.
In the case of CCCCCCCC/C=C\CCCCCCCC(=O)NCC(=O)O [OlGly, N-oleoyl-glycine], the IC50 [4] is reported as 45.5 ± 5.1 µM, the Ki [4] is reported as 27.8 ± 3.1 µM and the “CB1 displacement produced by maximum dose tested (50 μM)” value ([4]; 50 μM) is reported as 55.9 ± 7.3%. The IC50 [5] was > 50 µM, the Ki [5] was > 50 µM and the “CB2 displacement produced by maximum dose tested (50 μM)” value ([5]; 50 μM) was 15.5 ± 6.40%. It also gave an IC50 [6] of 8.65 µM, an inhibition at 50 µM ([6]; read-out: FAAH inhibition produced by maximum dose tested (50 μM)) of 89.4% and a Distance traveled (ICR mice [7]; 10 mg/kg i.p.) of 24.3 ±1.2 cm. For the same compound, the Speed (ICR mice [7]; 10 mg/kg i.p.) was 8.1 ± 0.4 cm/s, the Time immobile (ICR mice [7]; 10 mg/kg i.p.) was 8.6 ± 1.6 s and the Δ rectal temperature (ICR mice [7]; 10 mg/kg i.p.) was −0.90 ± 0.19 °C. It also gave a Catalepsy (ICR mice [7]; 10 mg/kg i.p.) of 0.0 s, an Antinociception (ICR mice [7]; 10 mg/kg i.p.) of 12.0± 6.6 %MPE and a Distance traveled (ICR mice [7]; 30 mg/kg i.p.) of 21.5±1.7 cm. The Speed (ICR mice [7]; 30 mg/kg i.p.) was 7.2 ± 0.6 cm/s, the Time immobile (ICR mice [7]; 30 mg/kg i.p.) was 11.8 ± 6.2 s and the Δ rectal temperature (ICR mice [7]; 30 mg/kg i.p.) was −1.13 ± 0.26 °C. It also gave a Catalepsy (ICR mice [7]; 30 mg/kg i.p.) of 0.0 s, an Antinociception (ICR mice [7]; 30 mg/kg i.p.) of 6.0 ± 4.5 %MPE and a Distance traveled (ICR mice [7]; 100 mg/kg i.p.) of 18.6±1.5 cm. For the same compound, the Speed (ICR mice [7]; 100 mg/kg i.p.) was 6.21 ± 0.5 cm/s, the Time immobile (ICR mice [7]; 100 mg/kg i.p.) was 17.4 ± 7.3 s and the Δ rectal temperature (ICR mice [7]; 100 mg/kg i.p.) was −0.22 ± 0.5431 °C. For the same compound, the Catalepsy (ICR mice [7]; 100 mg/kg i.p.) was 0.0 s, the Antinociception (ICR mice [7]; 100 mg/kg i.p.) was 25.9±11.0 %MPE and the “OlGly levels in hippocampus” value [8, 10] was 186.0 ± 60.05 pmol/g. For the same compound, the “OlGly levels in hypothalamus” value [8, 10] was 245.6 ± 108.1 pmol/g, the “OlGly levels in insula” value [8, 10] was 168.0 ± 60.28 pmol/g and the concentration at 15 min ([8]; ICR, mouse, plasma, intraperitoneal, 60 mg/kg) was 2000 ± 627 nM. For the same compound, the “Number of mecamylamine-precipitated somatic withdrawal signs” value (nicotine-dependent mice; 60 mg/kg i.p., nicotine-dependent mice) was “attenuated the number of mecamylamine-precipitated somatic withdrawal signs”, the “Overt behavioral alterations in control mice” value (nicotine-dependent mice; control mice continuously infused with saline) was “did not elicit overt behavioral alterations” and the “Development of nicotine-induced CPP” value (ICR mice [3]; i.p. 15 min before nicotine 0.5 mg/kg s.c. on conditioning days, mice) was “dose-dependently prevented the development of nicotine-induced CPP”. For the same compound, the “Place preference in saline-treated mice” value (ICR mice [3]; saline-treated mice) was “did not affect place preference”, the “Morphine CPP” value (ICR mice [9]) was “did not carry over to morphine CPP” and the “Shift of the CP55,940 dose-response relationship in the tetrad assay” value (ICR mice [1]; OlGly 60 mg/kg i.p. 10 min before first CP55,940 dose, mice) was “did not alter the dose-response relationship”. The “Luciferase activity compared to DMSO” value (PPAR-α; OlGly 10 mM, 50 μM and 100 mM as printed in Fig. 6) was “significantly increased luciferase activity”, the Locomotor activity (rats) was “decreases locomotor activity” and the “Reduction of body temperature” value (rats) was 1.5–2.0 °C.
